Source: ChEMBL document CHEMBL4828740, “Discovery of Quinoxaline-Based P1-P3 Macrocyclic NS3/4A Protease Inhibitors with Potent Activity against Drug-Resistant Hepatitis C Virus Variants” (J Med Chem, 2021)

How the values were obtained:
Hepatitis C virus [1] = assay: Antiviral activity against HCV genotype 1b infected in human Huh7 cells incubated for 96 hrs by luciferase assay; type: functional, organism-based, Hepacivirus hominis; conditions: Huh-7, 96 h
Summary of the method: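 Con1 (GT-1b) luciferase reporter replicon carrying the H77 (GT-1a) NS3 protease region, either WT or with A156T or D168A introduced by megaprimer mutagenesis. Cured Huh7 cells grown in DMEM with 10% heat-inactivated FBS and 0.1 mM non-essential amino acids. Cells electroporated with replicon RNA and kept with serially diluted inhibitor.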

Hepatitis C virus [2] = assay: Antiviral activity against HCV genotype 3a infected in human Huh7.5 cells incubated for 72 hrs by luciferase assay; type: functional, organism-based, Hepacivirus hominis; conditions: subtype 3a, Huh7.5, 72 h
Summary of the method: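 Huh7.5 cells stably harboring the GT-3a replicon S52/SG-Feo SHI, seeded at 8,000 cells/well. Cells lysed in 1X Passive Lysis Buffer and luciferase activity measured. EC50 taken from drug inhibition curves.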

Hepatitis C virus [3] = assay: Antiviral activity against HCV genotype 1b harboring D168A mutant infected in human Huh7 cells incubated for 96 hrs by luciferase assay; type: functional, organism-based, Hepacivirus hominis; conditions: subtype 1b, Huh-7, 96 h
Summary of the method: (§1)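 Con1 (GT-1b) luciferase reporter replicon carrying the H77 (GT-1a) NS3 protease region, with the mutation introduced by megaprimer site-directed mutagenesis. Cured Huh7 cells were grown in DMEM with 10% heat-inactivated FBS and 0.1 mM non-essential amino acids, electroporated with replicon RNA transcripts, and kept with serially diluted inhibitor. EC50 was taken directly from the inhibition curves.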

[4] = molecular target: T1, Hepatitis C virus serine protease, NS3/NS4A (Hepatitis C virus, UniProt A3EZI9+D2K2A8); assay: Inhibition of HCV GT-1a NS3/4a protease using Ac-DE-D(Edans)-EE-Abu-c-[COO]-AS-K(Dabcy1)-NH2 preincubated for 1 hr followed by substrate addition; type: protein complex, Hepatitis C virus subtype 1a
[5] = molecular target: T1, Hepatitis C virus serine protease, NS3/NS4A; assay: Inhibition of HCV GT-3a NS3/4a protease using Ac-DE-D(Edans)-EE-Abu-c-[COO]-AS-K(Dabcy1)-NH2 preincubated for 1 hr followed by substrate addition; type: protein-complex assay, Hepatitis C virus subtype 3a
Hepatitis C virus [6] = assay: Antiviral activity against HCV genotype 1b harboring A156T mutant infected in human Huh7 cells incubated for 96 hrs by luciferase assay; type: functional, organism-based, Hepacivirus hominis; conditions: subtype 1b, Huh-7, 96 h; summary of the method: as §1
[7] = Cmax in Sprague-Dawley rat at 10 mg/kg, po measured after 0.25 to 24 hrs by LC-MS/MS analysis; type: ADME, organism-based; set-up: route oral, time 0.25-24 hrs, dose 10 mg/kg; conditions: in vivo
[8] = Volume of distribution at steady state in Sprague-Dawley rat at 5 mg/kg, iv measured after 0.25 to 24 hrs by LC-MS/MS analysis; type: ADME, organism-based; conditions: in vivo, time 0.25-24 hrs, read-out: Vdss
[9] = Half life in Sprague-Dawley rat at 5 mg/kg, iv measured after 0.25 to 24 hrs by LC-MS/MS analysis; type: ADME, organism-based; conditions: in vivo, time 0.25-24 hrs
[10] = AUC(0 to 24 hrs) in Sprague-Dawley rat at 5 mg/kg, iv measured after 0.25 to 24 hrs by LC-MS/MS analysis; type: ADME, organism-based; set-up: route intravenous, dose 5 mg/kg, time 0.25-24 hrs; conditions: in vivo
[11] = Clearance in Sprague-Dawley rat at 5 mg/kg, iv measured after 0.25 to 24 hrs by LC-MS/MS analysis; type: ADME, organism-based; conditions: in vivo, time 0.25-24 hrs
[12] = Oral bioavailability in Sprague-Dawley rat at 10 mg/kg measured after 0.25 to 24 hrs by LC-MS/MS analysis; type: ADME, organism-based; conditions: in vivo, time 0.25-24 hrs
[13] = Tmax in Sprague-Dawley rat at 10 mg/kg, po measured after 0.25 to 24 hrs by LC-MS/MS analysis; type: ADME, organism-based; conditions: in vivo, time 0.25-24 hrs
[14] = Half life in Sprague-Dawley rat at 10 mg/kg, po measured after 0.25 to 24 hrs by LC-MS/MS analysis; type: ADME, organism-based; conditions: in vivo, time 0.25-24 hrs

Structure (SMILES) | EC50 (Hepatitis C virus [1]) | EC50 (Hepatitis C virus [2]) | EC50 (Hepatitis C virus [3]) | Ki [4] | Ki [5] | EC50 (Hepatitis C virus [6]) | Cmax [7] | Vd [8] | half-life [9] | AUC(0-t) [10] | clearance [11] | bioavailability [12] | Tmax [13] | half-life [14]
CC(C)(C)[C@@H]1NC(=O)O[C@@H]2CCC[C@H]2OC/C=C/C(F)(F)c2nc3ccccc3nc2O[C@@H]2C[C@@H](C(=O)N[C@]3(C(=O)NS(=O)(=O)C4(C)CC4)C[C@H]3C(F)F)N(C2)C1=O | 0.2 nM | 30 nM | 0.2 nM | – | – | – | – | – | – | – | – | – | – | –
COc1ccc2nc(C)c(O[C@@H]3C[C@H]4C(=O)N[C@]5(C(=O)NS(=O)(=O)C6(C)CC6)C[C@H]5/C=C/CCCCC[C@H](NC(=O)O[C@H](C)C(F)(F)F)C(=O)N4C3)nc2c1 | 0.5 nM | 260 nM | 2.5 nM | 1.1 nM | 122 nM | 18 nM | – | – | – | – | – | – | – | –
COc1ccc2nc(C)c(O[C@@H]3C[C@H]4C(=O)N[C@]5(C(=O)NS(=O)(=O)C6(C)CC6)C[C@H]5/C=C/CCCCC[C@H](NC(=O)OC5C[C@@H]6C[C@@H]6C5)C(=O)N4C3)nc2c1 (some centres undefined) | 0.1 nM | 900 nM | 0.5 nM | 0.5 nM | 39 nM | 5.3 nM | – | – | – | – | – | – | – | –
COc1ccc2nc(C)c(O[C@@H]3C[C@H]4C(=O)N[C@]5(C(=O)NS(=O)(=O)C6(C)CC6)C[C@H]5/C=C/CCCCC[C@H](NC(=O)OCC5(C(F)(F)F)CC5)C(=O)N4C3)nc2c1 | 0.1 nM | 330 nM | 1.4 nM | 0.9 nM | 230 nM | 5.6 nM | – | – | – | – | – | – | – | –
COc1ccc2nc(C)c(O[C@@H]3C[C@H]4C(=O)N[C@]5(C(=O)NS(=O)(=O)C6(C)CC6)C[C@H]5/C=C/CCCCC[C@H](NC(=O)OC5(C(F)(F)F)CCCC5)C(=O)N4C3)nc2c1 | 0.3 nM | 130 nM | 20 nM | 1.3 nM | 104 nM | 6.2 nM | 110 nM | 3.9 L/kg | 5.3 h | 2.7 µM·h | 37 mL/min/kg | 11% | 3 h | 4.9 h
COc1ccc2nc(O[C@@H]3C[C@H]4C(=O)N[C@]5(C(=O)NS(=O)(=O)C6(C)CC6)C[C@H]5/C=C/CCCCC[C@H](NC(=O)O[C@@H](C)C(C)C)C(=O)N4C3)c(C(F)(F)F)nc2c1 | 0.9 nM | 1500 nM | 3.1 nM | 6.1 nM | 447 nM | 8.7 nM | – | – | – | – | – | – | – | –
COc1ccc2nc(O[C@@H]3C[C@H]4C(=O)N[C@]5(C(=O)NS(=O)(=O)C6(C)CC6)C[C@H]5/C=C/CCCCC[C@H](NC(=O)OC(C)(C)C(F)(F)F)C(=O)N4C3)c(C(F)(F)F)nc2c1 | 1 nM | 330 nM | 4.3 nM | 3.6 nM | 390 nM | 10 nM | – | – | – | – | – | – | – | –
COc1ccc2nc(O[C@@H]3C[C@H]4C(=O)N[C@]5(C(=O)NS(=O)(=O)C6(C)CC6)C[C@H]5/C=C/CCCCC[C@H](NC(=O)O[C@H](C)C(F)(F)F)C(=O)N4C3)c(C(F)(F)F)nc2c1 | 1.6 nM | – | 7.3 nM | 2.8 nM | 490 nM | 30 nM | – | – | – | – | – | – | – | –
COc1ccc2nc(O[C@@H]3C[C@H]4C(=O)N[C@]5(C(=O)NS(=O)(=O)C6(C)CC6)C[C@H]5/C=C/CCCCC[C@H](NC(=O)OC5CCC5)C(=O)N4C3)c(C(F)(F)F)nc2c1 | 1.8 nM | – | 50 nM | 8.5 nM | 870 nM | 9.6 nM | – | – | – | – | – | – | – | –
COc1ccc2nc(C)c(O[C@@H]3C[C@H]4C(=O)N[C@]5(C(=O)NS(=O)(=O)C6(C)CC6)C[C@H]5/C=C/CCCCC[C@H](NC(=O)OC5(C(F)(F)F)CCC5)C(=O)N4C3)nc2c1 | 0.3 nM | 310 nM | 25 nM | 1.5 nM | 96 nM | 5.9 nM | – | – | – | – | – | – | – | –
COc1ccc2nc(O[C@@H]3C[C@H]4C(=O)N[C@]5(C(=O)NS(=O)(=O)C6(C)CC6)C[C@H]5/C=C/CCCCC[C@H](NC(=O)OC5(C)CCC5)C(=O)N4C3)c(C(F)(F)F)nc2c1 | 1.6 nM | – | 58 nM | 4.9 nM | 283 nM | 26 nM | – | – | – | – | – | – | – | –
COc1ccc2nc(O[C@@H]3C[C@H]4C(=O)N[C@]5(C(=O)NS(=O)(=O)C6(C)CC6)C[C@H]5/C=C/CCCCC[C@H](NC(=O)OC5(C)CCCC5)C(=O)N4C3)c(C(F)(F)F)nc2c1 | 5.8 nM | – | 16 nM | 0.9 nM | 161 nM | 70 nM | – | – | – | – | – | – | – | –
COc1ccc2nc(O[C@@H]3C[C@H]4C(=O)N[C@]5(C(=O)NS(=O)(=O)C6(C)CC6)C[C@H]5/C=C/CCCCC[C@H](NC(=O)O[C@@H](C)C(F)(F)F)C(=O)N4C3)c(C(F)(F)F)nc2c1 | 5.6 nM | – | 18 nM | 7.7 nM | 580 nM | 75 nM | – | – | – | – | – | – | – | –
COc1ccc2nc(C)c(O[C@@H]3C[C@H]4C(=O)N[C@]5(C(=O)NS(=O)(=O)C6(C)CC6)C[C@H]5/C=C/CCCCC[C@H](NC(=O)OC(C)(C)C)C(=O)N4C3)nc2c1 | 0.6 nM | 300 nM | 2.2 nM | 3.6 nM | 119 nM | 2.1 nM | 180 nM | 3.5 L/kg | 5.2 h | 2.2 µM·h | 51 mL/min/kg | 10% | 1.4 h | 3 h
COc1ccc2nc(O[C@@H]3C[C@H]4C(=O)N[C@]5(C(=O)NS(=O)(=O)C6(C)CC6)C[C@H]5/C=C/CCCCC[C@H](NC(=O)OC5(C(F)(F)F)CCC5)C(=O)N4C3)c(C(F)(F)F)nc2c1 | 1.4 nM | 900 nM | 7.8 nM | 2 nM | 133 nM | 5.1 nM | – | – | – | – | – | – | – | –
COc1ccc2nc(O[C@@H]3C[C@H]4C(=O)N[C@]5(C(=O)NS(=O)(=O)C6(C)CC6)C[C@H]5/C=C/CCCCC[C@H](NC(=O)OC5CCCC5)C(=O)N4C3)c(C(F)(F)F)nc2c1 | 3.2 nM | – | 6.2 nM | 8.1 nM | 433 nM | 45 nM | – | – | – | – | – | – | – | –
COc1ccc2nc(O[C@@H]3C[C@H]4C(=O)N[C@]5(C(=O)NS(=O)(=O)C6(C)CC6)C[C@H]5/C=C/CCCCC[C@H](NC(=O)OCC5(C)CC5(F)F)C(=O)N4C3)c(C(F)(F)F)nc2c1 (some centres undefined) | 2.7 nM | – | 8.5 nM | 2.1 nM | 336 nM | 130 nM | – | – | – | – | – | – | – | –
COc1ccc2nc(C)c(O[C@@H]3C[C@H]4C(=O)N[C@]5(C(=O)NS(=O)(=O)C6(C)CC6)C[C@H]5/C=C/CCCCC[C@H](NC(=O)OC(C)(C)C(F)(F)F)C(=O)N4C3)nc2c1 | 0.8 nM | 160 nM | – | 2.6 nM | 66 nM | 3.3 nM | – | – | – | – | – | – | – | –
COc1ccc2nc(O[C@@H]3C[C@H]4C(=O)N[C@]5(C(=O)NS(=O)(=O)C6(C)CC6)C[C@H]5/C=C/CCCCC[C@H](NC(=O)OC5CC5)C(=O)N4C3)c(C(F)(F)F)nc2c1 | 2 nM | – | 14 nM | 14 nM | 522 nM | 36 nM | – | – | – | – | – | – | – | –
COc1ccc2nc(O[C@@H]3C[C@H]4C(=O)N[C@]5(C(=O)NS(=O)(=O)C6(C)CC6)C[C@H]5/C=C/CCCCC[C@H](NC(=O)OC5(C(F)(F)F)CCCC5)C(=O)N4C3)c(C(F)(F)F)nc2c1 | 0.7 nM | 290 nM | 5.2 nM | 5.7 nM | 414 nM | 19 nM | – | – | – | – | – | – | – | –
